# According to ChEMBL document CHEMBL4033783, “Adventures in Scaffold Morphing: Discovery of Fused Ring Heterocyclic Checkpoint Kinase 1 (CHK1) Inhibitors” (J Med Chem, 2018):
# How the values were obtained:
# [1] = molecular target: T1, Serine/threonine-protein kinase Chk1 (Homo sapiens, UniProt O14757); experiment: Inhibition of CHK1 (unknown origin)
# T1 sequence (O14757 whole entry): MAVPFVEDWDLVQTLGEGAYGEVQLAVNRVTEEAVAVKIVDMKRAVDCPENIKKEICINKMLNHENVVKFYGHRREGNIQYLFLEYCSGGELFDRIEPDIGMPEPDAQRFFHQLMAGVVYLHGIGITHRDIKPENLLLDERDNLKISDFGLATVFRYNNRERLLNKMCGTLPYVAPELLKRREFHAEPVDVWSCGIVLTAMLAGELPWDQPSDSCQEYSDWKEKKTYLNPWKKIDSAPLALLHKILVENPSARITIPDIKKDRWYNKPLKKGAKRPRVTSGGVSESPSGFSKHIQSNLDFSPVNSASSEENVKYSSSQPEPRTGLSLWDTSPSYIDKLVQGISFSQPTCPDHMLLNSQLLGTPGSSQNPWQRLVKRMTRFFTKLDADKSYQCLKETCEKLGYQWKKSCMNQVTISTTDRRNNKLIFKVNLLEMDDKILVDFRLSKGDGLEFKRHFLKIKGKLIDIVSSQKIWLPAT
# [2] = molecular target: Voltage-gated inwardly rectifying potassium channel KCNH2 (Homo sapiens, UniProt Q12809)
# [3] = Aqueous solubility of the compound in pH 7.4 phosphate buffer by LC-UV analysis; format: physicochemical
# SW-620 = experiment: Antiproliferative activity against human SW620 cells; format: functional; settings: for GI50: Homo sapiens, SW-620
# Outline: (§1)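 Proliferation-inhibition concentration-response in the tumour cell lines, run as part of a gemcitabine potentiation assay, with the compound tested as a single agent without gemcitabine. Single-agent GI50 and GI25 were derived from the response curves. Values are the mean of two duplicated runs.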
# MDA-MB-231 = experiment: Antiproliferative activity against human MDA-MB-231 cells; format: functional; settings: for GI50: Homo sapiens, MDA-MB-231; outline: as §1
# NCI-H460 = experiment: Antiproliferative activity against human H460 cells harboring dominant negative p53 construct; format: functional; settings: for GI50: Homo sapiens, NCI-H460; outline: as §1
# [4] = Intrinsic clearance in Sprague-Dawley rat liver microsomes at […] after 2 mins in presence of NADPH by HPLC analysis; format: ADME, Microsome
# Liver = experiment: Intrinsic clearance in human liver microsomes; format: ADME, microsome
# [5] = Volume of distribution at steady state in iv dosed dog plasma; format: ADME, organism-based, Canis lupus familiaris; settings: read-out: Vdss
# [6] = Half life in iv dosed mouse plasma; format: ADME, organism-based
# [7] = Half life in iv dosed rat plasma; format: ADME, organism-based
# [8] = molecular target: T2, Serine/threonine-protein kinase Chk1 (Homo sapiens) (UniProt O14757)
# T2 sequence (whole entry): T1 sequence (O14757 whole entry)
# [9] = Clearance in iv dosed rat plasma; format: ADME, organism-based
# [10] = Clearance in iv dosed dog plasma; format: ADME, organism-based, Canis lupus familiaris
# [11] = Volume of distribution at steady state in iv dosed rat plasma; format: ADME, organism-based; settings: read-out: Vdss
# [12] = Volume of distribution at steady state in iv dosed mouse plasma; format: ADME, organism-based; settings: read-out: Vdss
# [13] = Half life in iv dosed dog plasma; format: ADME, organism-based, Canis lupus familiaris
# [14] = molecular target: T2, Serine/threonine-protein kinase Chk1 (Homo sapiens); remark: listed apart in the source
# [15] = molecular target: T2, Serine/threonine-protein kinase Chk1 (Homo sapiens); remark: listed apart in the source
# [16] = Clearance in iv dosed mouse plasma; format: ADME, organism-based
# HCT-116 = experiment: Abrogation of topotecan-induced G2 phase arrest in human HCT116 cells xenografted in mouse hollow fiber model assessed as ratio of cell levels at G2 phase to G1 phase at 10 mg/kg, iv after 30 hrs relative to control; format: functional
# Chain of Voltage-gated inwardly rectifying potassium channel KCNH2 (Q12809 whole entry): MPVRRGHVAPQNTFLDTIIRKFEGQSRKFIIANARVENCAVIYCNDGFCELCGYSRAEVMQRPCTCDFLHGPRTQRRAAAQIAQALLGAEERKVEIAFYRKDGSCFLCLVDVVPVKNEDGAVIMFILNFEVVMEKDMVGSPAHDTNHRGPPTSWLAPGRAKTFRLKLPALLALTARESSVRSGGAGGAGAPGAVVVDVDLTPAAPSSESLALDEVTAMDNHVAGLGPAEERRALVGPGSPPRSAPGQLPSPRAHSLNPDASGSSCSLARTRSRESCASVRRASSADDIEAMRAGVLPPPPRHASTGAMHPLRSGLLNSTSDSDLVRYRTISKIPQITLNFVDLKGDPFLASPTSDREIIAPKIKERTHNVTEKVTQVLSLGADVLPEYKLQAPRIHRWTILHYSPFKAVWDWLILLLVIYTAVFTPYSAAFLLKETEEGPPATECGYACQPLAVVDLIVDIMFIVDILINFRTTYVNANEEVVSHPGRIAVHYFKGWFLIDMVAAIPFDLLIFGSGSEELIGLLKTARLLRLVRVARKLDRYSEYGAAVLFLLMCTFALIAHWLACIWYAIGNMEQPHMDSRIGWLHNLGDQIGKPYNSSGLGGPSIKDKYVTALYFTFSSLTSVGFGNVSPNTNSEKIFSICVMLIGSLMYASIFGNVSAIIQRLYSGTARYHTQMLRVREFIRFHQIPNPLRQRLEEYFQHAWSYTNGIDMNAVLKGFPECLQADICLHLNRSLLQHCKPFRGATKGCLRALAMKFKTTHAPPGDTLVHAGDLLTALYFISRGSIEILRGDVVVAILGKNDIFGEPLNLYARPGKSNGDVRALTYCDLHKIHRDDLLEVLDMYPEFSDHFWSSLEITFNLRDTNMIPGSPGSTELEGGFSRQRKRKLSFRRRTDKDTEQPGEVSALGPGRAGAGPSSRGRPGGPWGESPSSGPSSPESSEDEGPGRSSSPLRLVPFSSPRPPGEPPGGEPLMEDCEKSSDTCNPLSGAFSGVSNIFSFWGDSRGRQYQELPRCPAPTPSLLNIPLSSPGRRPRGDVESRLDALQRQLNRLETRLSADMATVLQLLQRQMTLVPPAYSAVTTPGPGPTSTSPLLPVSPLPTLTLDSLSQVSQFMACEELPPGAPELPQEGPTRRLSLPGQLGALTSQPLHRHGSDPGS
compound,measurement,setting,value
NC(=O)c1cnc(N(CCc2ccccc2)[C@H]2CCCNC2)c2cc(-c3ccccc3)sc12,IC50,[1],660 nM
NC(=O)c1cnc(N[C@H]2CCCNC2)c2sc(-c3ccccc3)cc12,IC50,[2],> 31600 nM
same,IC50,[1],2600 nM
Cn1cc(-c2cc3c(N[C@H]4CCCNC4)ncc(C(N)=O)c3s2)cn1,IC50,[1],6 nM
NC(=O)c1ccc(N[C@H]2CCCNC2)c2cc(-c3ccc(Cl)cc3)[nH]c12,solubility,[3],320 µM
same,IC50,[2],4100 nM
same,IC50,[1],15 nM
C[C@@H]1CC[C@H](Nc2ncc(C(N)=O)c3sc(-c4ccccc4)cc23)[C@H](C)N1 (racemic),IC50,[2],8400 nM
same,IC50,[1],12 nM
NC(=O)c1cnc(N[C@H]2CCCNC2)c2sc(-c3cccc(F)c3)cc12,IC50,[1],6800 nM
NC(=O)c1cnc(N[C@H]2CCCNC2)c2cc(-n3ccnc3)sc12,IC50,[1],24 nM
Nc1ccn([C@@H]2O[C@H](CO)[C@@H](O)C2(F)F)c(=O)n1 [GEMCITABINE],GI50,SW-620,840 nM
same,GI50,MDA-MB-231,251 nM
same,GI50,NCI-H460,2080 nM
NC(=O)c1ccc(N[C@H]2CCCNC2)c2cc(-c3ccc(F)cc3)[nH]c12,solubility,[3],380 µM
same,IC50,[2],6700 nM
same,IC50,[1],23 nM
NC(=O)c1cnc(O[C@H]2CCCNC2)c2cc(-c3ccccc3)sc12,intrinsic clearance,[4],> 120 µL/min/mg
same,intrinsic clearance (CLint),Liver,35 µL/min/mg
same,IC50,[1],83 nM
NC(=O)c1cnc(N[C@H]2CCCNC2)c2cc(-c3cccc(F)c3)sc12,GI25,SW-620,420 nM
same,GI50,SW-620,841 nM
same,Vd,[5],4.4 L/kg
same,half-life,[6],8.5 h
same,half-life,[7],4.4 h
same,GI25,MDA-MB-231,320 nM
same,GI50,MDA-MB-231,641 nM
same,solubility,[3],334 µM
same,PF,[8],4
same,clearance,[9],196 mL/min/kg
same,clearance,[10],10 mL/min/kg
same,Vd,[11],54.3 L/kg
same,Vd,[12],4.6 L/kg
same,half-life,[13],5.1 h
same,IC50,[1],12 nM
same,PF,[14],38
same,PF,[15],11
same,GI25,NCI-H460,1450 nM
same,GI50,NCI-H460,2900 nM
same,clearance,[16],28 mL/min/kg
NC(=O)c1cnc(N[C@H]2CNCC[C@@H]2O)c2cc(-c3ccccc3)sc12 (racemic),IC50,[2],> 31600 nM
same,IC50,[1],10 nM
C[C@@H]1CC[C@H](Nc2ncc(C(N)=O)c3sc(-c4ccccc4)cc23)CN1 (racemic),IC50,[1],21 nM
C[C@@H]1NCCC[C@@H]1Nc1ncc(C(N)=O)c2sc(-c3ccccc3)cc12,IC50,[2],5900 nM
same,IC50,[1],69 nM
NC(=O)c1cnc(SC2CCCNC2)c2cc(-c3ccccc3)sc12 (racemic),intrinsic clearance,[4],11 µL/min/mg
same,IC50,[2],4900 nM
same,intrinsic clearance (CLint),Liver,< 5 µL/min/mg
same,IC50,[1],56 nM
NC(=O)c1cnc(N[C@H]2CCCNC2)c2cc(-c3cnn(Cc4ccccc4)c3)sc12,IC50,[1],14 nM
NC(=O)c1cnc(N[C@H]2CCCNC2)c2cc(-c3ccccc3)oc12,solubility,[3],> 1000 µM
same,IC50,[1],330 nM
NC(=O)Nc1sc(-c2ccccc2)cc1C(=O)N[C@H]1CCCNC1,GI25,SW-620,420 nM
same,GI50,SW-620,839 nM
same,GI25,MDA-MB-231,300 nM
same,GI50,MDA-MB-231,596 nM
same,solubility,[3],> 2000 µM
same,PF,[8],9
same,IC50,[2],> 31600 nM
same,PF,[14],67
same,PF,[15],11
same,GI25,NCI-H460,620 nM
same,GI50,NCI-H460,1230 nM
NC(=O)c1cnc(N[C@H]2CCCNC2)c2cc(-c3ccsc3)sc12,solubility,[3],980 µM
same,intrinsic clearance,[4],72 µL/min/mg
same,IC50,[2],28000 nM
same,intrinsic clearance (CLint),Liver,29 µL/min/mg
same,IC50,[1],6 nM
CN(c1ncc(C(N)=O)c2sc(-c3ccccc3)cc12)[C@H]1CCCNC1,intrinsic clearance,[4],37 µL/min/mg
same,IC50,[2],2700 nM
same,intrinsic clearance (CLint),Liver,10 µL/min/mg
same,IC50,[1],25 nM
NC(=O)c1cnc(N[C@H]2CCCNC2)c2cc(-c3ccccc3)sc12,GI25,SW-620,490 nM
same,GI50,SW-620,970 nM
same,Vd,[5],3.7 L/kg
same,half-life,[6],1.5 h
same,half-life,[7],3.1 h
same,Ratio,HCT-116,3.2
same,GI25,MDA-MB-231,270 nM
same,GI50,MDA-MB-231,536 nM
same,solubility,[3],> 1000 µM
same,PF,[8],5
same,intrinsic clearance,[4],32 µL/min/mg
same,clearance,[9],295 mL/min/kg
same,IC50,[2],19700 nM
same,clearance,[10],11 mL/min/kg
same,Vd,[11],75 L/kg
same,Vd,[12],4 L/kg
same,intrinsic clearance (CLint),Liver,9.2 µL/min/mg
same,half-life,[13],5.4 h
same,IC50,[1],7 nM
same,PF,[14],28
same,PF,[15],12
same,GI25,NCI-H460,900 nM
same,GI50,NCI-H460,1800 nM
same,clearance,[16],45 mL/min/kg
NC(=O)c1ccc(N[C@H]2CCCNC2)c2cc(-c3cccc(F)c3)[nH]c12,IC50,[2],7700 nM
same,IC50,[1],9 nM
NC(=O)c1cnc(N[C@H]2CCCNC2)c2cc(-c3cccs3)sc12,solubility,[3],> 1000 µM
same,intrinsic clearance,[4],36 µL/min/mg
same,IC50,[2],> 30000 nM
same,intrinsic clearance (CLint),Liver,9.1 µL/min/mg
same,IC50,[1],15 nM
CN1CCC[C@H](Nc2ncc(C(N)=O)c3sc(-c4ccccc4)cc23)C1,IC50,[1],140 nM
NC(=O)c1ccc(N[C@H]2CCCNC2)c2cc(-c3ccccc3)[nH]c12,solubility,[3],280 µM
same,intrinsic clearance,[4],120 µL/min/mg
same,IC50,[2],11600 nM
same,intrinsic clearance (CLint),Liver,21 µL/min/mg
same,IC50,[1],31 nM
NC(=O)c1cnc(N[C@H]2CCCNC2)c2cc(-c3cn[nH]c3)sc12,IC50,[1],20 nM
NC(=O)c1cnc(N[C@H]2CCCN[C@@H]2CCO)c2cc(-c3ccccc3)sc12 (racemic),IC50,[2],> 31600 nM
same,IC50,[1],83 nM
NC(=O)c1cnc(N(CCO)[C@H]2CCCNC2)c2cc(-c3ccccc3)sc12,IC50,[2],> 31600 nM
same,IC50,[1],79 nM
C[C@H]1NCCC[C@@H]1Nc1ncc(C(N)=O)c2sc(-c3ccccc3)cc12,GI25,SW-620,360 nM
same,GI50,SW-620,725 nM
same,Vd,[5],7.1 L/kg
same,half-life,[6],3.4 h
same,half-life,[7],5.1 h
same,GI25,MDA-MB-231,150 nM
same,GI50,MDA-MB-231,306 nM
same,PF,[8],5
same,intrinsic clearance,[4],< 10 µL/min/mg
same,clearance,[9],105 mL/min/kg
same,IC50,[2],> 31600 nM
same,clearance,[10],10 mL/min/kg
same,Vd,[11],24 L/kg
same,Vd,[12],4.6 L/kg
same,intrinsic clearance (CLint),Liver,< 5 µL/min/mg
same,half-life,[13],9.4 h
same,IC50,[1],6 nM
same,PF,[14],124
same,PF,[15],11
same,clearance,[16],29 mL/min/kg
CCN(c1ncc(C(N)=O)c2sc(-c3ccccc3)cc12)[C@H]1CCCNC1,IC50,[2],2400 nM
same,IC50,[1],35 nM
